About 2,800 (0.9%) of roughly 310,000 compounds were called active.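 How the source made its calls: active means B-score of the integrated calcium signal more than 4 SD below the library mean, with starting fluorescence not abnormally high; inactive means the rest.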 The full list was thinned out, with actives kept by preference.
experiment: RGS4 potentiators or activators, primary screen, cell-based, HEK293 M3R inducible RGS4, calcium flux (AID 463111); conditions: HEK293 M3R/inducible RGS4, carbachol calcium flux Fluo4, at 10 µM; hits give low values;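 on B-score: negative B-score means reduced calcium response which marks RGS4 activation or potentiation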
Summary of the method: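 Material: M3R-expressing HEK293 line, RGS4 induced by doxycycline | Schedule: Overnight RGS4 induction, 30 min dye load 37 °C, 20 min compound RT | Measured by: Fluo4 fluorescence kinetic imaging of calcium | Read-out: Integrated calcium ratio converted to B score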

Row | Compound | B-score
1 | COc1ccc(CCN(C)C(=O)C2CCCN(Cc3ccc(OC)c(OC)c3)C2)cc1OC (centres undefined) | inactive
2 | O=C(NCc1ccc(F)cc1)C1CCN(C(=O)Nc2ccc(F)cc2)CC1 | inactive
3 | Cc1ccc(C(=O)NCCN2CCOCC2)cc1C | inactive
4 | CCCCn1c(N)c(N(CC)C(=O)c2ccc(N(C)S(=O)(=O)c3ccc(C)cc3)cc2)c(=O)[nH]c1=O | inactive
5 | Cn1c2ccccc2c2c(C(=O)N3CCN(c4ccc(F)cc4)CC3)cn(C3CCCC3)c(=O)c21 | -7.18 (active)
6 | COc1ccc(NC(=O)c2cc3nc(-c4ccccc4)cc(C)n3n2)cc1OC | inactive
7 | COc1ccc(C(=O)NC2CCCc3c2cnn3-c2cccc(C)c2C)c(OC)n1 (centres undefined) | -10.2 (active)
8 | CC1CN(/C=C/C(=O)C(F)(F)F)CC(C)O1 (centres undefined) | inactive
9 | CCOC(=O)c1c(NC(=O)C2CC=CCC2C(=O)O)sc(C)c1CC (centres undefined) | inactive
10 | CCCCOc1ccc(N(CC(=O)NCC2CCCO2)C(=O)CCC(=O)Nc2cc(C)ccn2)cc1 (centres undefined) | inactive
11 | CNC(=O)c1[nH]cnc1C(=O)N[C@@H](CC(C)C)C(=O)OCc1ccccc1 | inactive
12 | Cn1c(=O)c2c(SCC(=O)NCC3CCCO3)nc(CC(C)(C)C)nc2n(C)c1=O (centres undefined) | inactive
13 | CC(C)=CCN1CCN(CCCc2ccccc2)CC1CCO (centres undefined) | inactive
14 | CN1CCN(CCCNC(=O)c2ccc(/C=C3\Oc4ccccc4N(Cc4ccc(Cl)cc4)C3=O)cc2)CC1 | -7.39 (active)
15 | CC(C)(C)c1ccc(C(=O)N2CCN(CCNC(=O)C(=O)Nc3ccc(F)cc3)CC2)cc1 | inactive
16 | Cc1ccc(C(C)(C)C)c(OCCCCN2CCCC2)c1 | inactive
17 | COc1cc(SC#N)ccc1N=Cc1c(C)[nH]n(-c2ccc(C)cc2)c1=O | inactive
18 | COc1ccc(C(C(O)C(=O)c2c[nH]c3ccccc23)N2CCN(c3ccccc3)CC2)cc1 (centres undefined) | inactive
19 | CCCn1nnnc1NC(=O)COc1ccc(Cl)cc1C | inactive
20 | Cn1c(N)c(C(=O)COC(=O)c2cnc(Cl)c(Cl)c2)c(=O)n(C)c1=O | inactive
21 | COc1cc(CN2CCCC(C(=O)c3ccc(SC)cc3)C2)cc(Cl)c1O (centres undefined) | inactive
22 | CCOC(=O)C1(Cc2ccccc2C)CCCN(C(=O)c2ccc(COC)o2)C1 (centres undefined) | inactive

Row | Compound | B-score
23 | CCOC(=O)c1c(NC(=O)CSc2cn(CC)c3ccccc23)sc2c1CCC2 | inactive
24 | NC1=NC(c2ccc([N+](=O)[O-])cc2)N(c2ccc(F)cc2)C(N)=N1 (centres undefined) | inactive
25 | N/C(=N\OC(=O)COc1ccc([N+](=O)[O-])cc1)c1ccc(Br)cc1 | inactive
26 | COc1cc(/C=C(\C#N)c2nc3ccccc3[nH]2)ccc1O | -8.51 (active)
27 | COC(=O)c1ccccc1NC(=O)Cn1nc(C(F)(F)F)c2c1CCC2 | inactive
28 | CCOc1cc(C(=S)N2CCOCC2)ccc1OS(=O)(=O)c1ccc(Br)cc1 | inactive
29 | COc1ccc(/C=C(\C#N)c2c[nH]c3ccccc23)cc1 | -9.16 (active)
30 | Cc1cc(C)c2nc(-c3ccco3)cc(C(=O)O)c2c1 | inactive
31 | Cc1ccc(-n2[nH]c(C)c(/C=N/N3C(=O)c4cccc5cccc(c45)C3=O)c2=O)cc1 | -9.28 (active)
32 | Cc1cccc(C)c1NC(=O)CNC(=O)c1c(C)nn(-c2ccccc2)c1C | inactive
33 | O=C(COC(=O)Cc1ccc(Br)cc1)Nc1c(F)c(F)c(F)c(F)c1F | inactive
34 | Cc1cccc(C(=O)Nc2ccc(C(=O)/C=C/c3cccs3)cc2)c1 | -10.5 (active)
35 | O=C(NCCc1c[nH]c2ccccc12)c1cc2ccccc2oc1=O | inactive
36 | CC1(C)Cc2c(sc3nc4n(c(=N)c23)CCCCC4)CO1 | inactive
37 | CCOC(=O)C1C(c2ccc(Cl)cc2)NC(=S)NC1(O)C(F)(F)F (centres undefined) | inactive
38 | COCCCNc1nc2ccccc2nc1NS(=O)(=O)c1ccc(F)cc1 | inactive
39 | CCOC(=O)c1ccc(-n2c(CCC(=O)O)ccc2-c2ccccc2)cc1 | inactive
40 | COc1cccc(C(=O)OCc2cc(=O)oc3c(C)c(C)ccc23)c1OC | inactive
41 | O=C(N/N=C/c1cccc(O)c1)c1cc2c(ccc3ccccc32)o1 | inactive
42 | O=C(Nc1ccccc1C(=O)N1CCOCC1)C1CCC(=O)N1C1CCCC1 (centres undefined) | inactive
43 | O=C(Cn1ncc(N2CCCC2)c(Br)c1=O)c1ccc(Cl)cc1 | inactive
44 | CCOC(=O)c1cccc(NC(=O)c2ccc(F)cc2F)c1 | inactive

Row | Compound | B-score
45 | COc1ccc(Cl)cc1NS(=O)(=O)c1cccc(C(=O)NCC2CCCO2)c1 (centres undefined) | inactive
46 | CCC(NC(=O)c1ccccc1NC(=O)c1ccccc1)C(=O)NNC(=O)CSc1nc2ccccc2o1 (centres undefined) | inactive
47 | Cn1nccc1C(=O)NC1CCCc2c1cnn2-c1ccccc1F (centres undefined) | inactive
48 | CN(C)CCOCCOc1ccc(Cl)c2ccccc12 | inactive
49 | COc1ccc(CN(C)C(=O)Cc2c[nH]c3ccccc23)c(OC)c1OC | inactive
50 | CC(C)OC(=O)c1sc2nc3c(cc2c1N)C(=O)CCC3 | inactive
51 | FC(F)(F)C1CCCN(c2nsc3ccccc23)C1 (centres undefined) | inactive
52 | CC(=O)N/C(=C\c1ccc(F)cc1)C(=O)NC(Cc1ccccc1)C(=O)O (centres undefined) | inactive
53 | CC(C)c1ccc(/C=C2\NC(=O)NC2=O)cc1 | -8.02 (active)
54 | CC1=C(C)CC2C(=O)N(c3cccc4ccccc34)C(=O)C2C1 (centres undefined) | inactive
55 | CN(C)CCOC(=O)C(c1ccccc1)C1(O)CCCC1 (centres undefined) | inactive
56 | CC[n+]1c(C)n(-c2ccccc2)c2ccc(NC(C)=O)cc21 | inactive
57 | CCCNC(=O)CCn1nc(-c2ccccc2)c2ccccc2c1=O | inactive
58 | O=C(c1ccc(-n2cnnn2)cc1)N1CCN(C(c2ccccc2)c2ccccc2)CC1 | -7.43 (active)
59 | COc1ccccc1C(=O)NC(=S)Nc1ccccc1N1CCCCC1 | inactive
60 | COc1ccc(NC(=O)c2sc3nc(C)nc(N4CCN(c5ccccn5)CC4)c3c2C)c(OC)c1 | inactive
61 | Cc1cccc(NS(=O)(=O)c2ccc(C(=O)NCC(C)(C)N3CCOCC3)cc2)c1C | inactive
62 | CCCOc1ccc(C(=O)C(CCC(CNCC)C(=O)c2ccc(OCCC)cc2)CNCC)cc1 (centres undefined) | -8.07 (active)
63 | CCC(C)c1ccc(NC(=S)NCc2ccccn2)cc1 (centres undefined) | inactive
64 | COc1cccc(C(=O)N/N=C(\C)c2cccc(NC(=O)c3ccc(F)cc3)c2)c1OC | -7.56 (active)

From PubChem BioAssay AID463111 (Johns Hopkins Ion Channel Center, 2010)
